Columns and labels:
[1] = target: Glutamate NMDA receptor (Rattus norvegicus) (UniProt P35439+Q00959+Q00960+Q00961+Q62645+Q8VHN2+Q9R1M7); assay: Displacement of [3H]TCP from rat brain NMDA receptor at 1 uM
How it was run: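 Rat brain membrane suspensions; competition for the PCP site of the NMDA receptor with [3H]TCP as radioligand. Test ligand at 1.0 μM, read-out as percent inhibition of [3H]TCP binding. Values are the mean of two experiments.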

Glutamate NMDA receptor = assay: Displacement of [3H]TCP from rat brain NMDA receptor
How it was run: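 Rat brain membrane suspensions, PCP site of NMDA receptor; [3H]TCP as radioligand. Ligands first screened at 1.0 μM for inhibition of [3H]TCP binding. Ki determined, also with [3H]TCP, usually when inhibition at 1.0 μM reached 80% or more. Values are the mean from two experiments.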

| inhibition [1] | SMILES | Ki (Glutamate NMDA receptor) |
| --- | --- | --- |
| 37.6% | CN(C(=N)Nc1cccc2ccccc12)c1c(F)ccc(Cl)c1F |  |
| 55% | CN(C(=N)Nc1cccc2ccccc12)c1ccc2ccccc2c1 |  |
| 65.8% | CN(C(=N)Nc1cccc2ccccc12)c1ccc(F)c(Cl)c1 |  |
| 14.4% | CSc1cccc(N(C)C(=N)Nc2ccc(Br)c3ccncc23)c1 |  |
| 62.1% | CN(C(=N)Nc1cccc2ccccc12)c1ccc(F)c(C#N)c1 |  |
| 56.5% | CN(C(=N)Nc1cccc2ccccc12)c1ccc(F)c(Br)c1 |  |
| 91.7% | CSc1cccc(N(C)C(=N)Nc2cccc3c(Cl)nccc23)c1 | 540 nM |
| 82.3% | CC(=O)c1cccc(N(C)C(=N)Nc2cccc3ccccc23)c1 | 152 nM |
| 32.9% | COc1cc(F)cc(N(C)C(=N)Nc2cccc3ccccc23)c1 |  |
| 76.7% | CN(C(=N)Nc1cccc2ccccc12)c1cccc(SCCF)c1 |  |
| 74.3% | C#Cc1cccc(N(C)C(=N)Nc2cccc3ccccc23)c1 |  |
| 13.8% | CN(C(=N)Nc1cccc2ccccc12)c1cc(Br)ccc1F |  |
| 23.7% | CSc1cccc(N(C)C(=N)Nc2cnccc2Br)c1 |  |
| 11.9% | CN(C(=N)Nc1cccc2ccccc12)c1cccc(O)c1 |  |
| 0.7% | CN(C(=N)Nc1cccc2ccccc12)c1ccc(F)c([N+](=O)[O-])c1 |  |
| 30% | CN(C(=N)Nc1cccc2ccccc12)c1cccc(Oc2ccccc2)c1 |  |

| inhibition [1] | SMILES | Ki (Glutamate NMDA receptor) |
| --- | --- | --- |
| 16.2% | CN(C(=N)Nc1cccc2ccccc12)c1cccc(Cc2ccccc2)c1 |  |
| 91.2% | CSc1cccc(N(C)C(=N)Nc2cccc3cnccc23)c1 | 110 nM |
| 69.7% | CSc1cccc(N(C)C(=N)Nc2ccc(Br)cc2Br)c1 |  |
| 80.7% | CSc1cccc(N(C)C(=N)Nc2cncc3ccccc23)c1 | > 1000 nM |
| 72.2% | CSc1cccc(N(C)C(=N)Nc2cccc3cccnc23)c1 |  |
| 25.3% | CSc1cccc(N(C)C(=N)Nc2nccc3ccccc23)c1 |  |
| 8.6% | CSc1cccc(N(C)C(=N)Nc2ccc(Cl)c3ncccc23)c1 |  |
| 3.4% | CSc1cccc(N(C)C(=N)Nc2ccc3ccccc3c2)c1 |  |
| 79.2% | CN(C(=N)Nc1cccc2ccccc12)c1cccc(OC(F)(F)F)c1 |  |
| 73.9% | C=Cc1cccc(N(C)C(=N)Nc2cccc3ccccc23)c1 |  |
| 73.8% | CSc1cccc(N(C)C(=N)Nc2cccc3ccncc23)c1 |  |
| 84% | CN(C(=N)Nc1cccc2ccccc12)c1cccc(Cl)c1F |  |
| 46.5% | Cc1cc(N(C)C(=N)Nc2cccc3ccccc23)ccc1F |  |
| -2.5% | CN(C(=N)Nc1cccc2ccccc12)c1cccc(OCc2ccccc2)c1 |  |
| 62.9% | CN(C(=N)Nc1cccc2ccccc12)c1cccc(C#N)c1 |  |

| SMILES | inhibition [1] | Ki (Glutamate NMDA receptor) |
| --- | --- | --- |
| CN(C(=N)Nc1cccc2ccccc12)c1cc(F)cc(Cl)c1 | 86.8% | 78.4 nM |
| CN(C(=N)Nc1cccc2ccccc12)c1cccc(F)c1 | 36.9% |  |
| C=CSc1cccc(N(C)C(=N)Nc2cccc3ccccc23)c1 | 88.4% |  |
| CN(C)c1cccc(N(C)C(=N)Nc2cccc3ccccc23)c1 | 94.6% | 36.7 nM |
| CN(C(=N)Nc1cccc2ccccc12)c1cccc(Br)c1 | 104% | 53.7 nM |
| CN(C(=N)Nc1cccc2ccccc12)c1cccc(OC(F)F)c1 | 66.4% |  |
| CN(C(=N)Nc1cccc2ccccc12)c1cccc(C(F)(F)F)c1 | 107% | 18.3 nM |
| CN(C(=N)Nc1cccc2ccccc12)c1cccc(SC(F)(F)F)c1 | 80% | 447 nM |
| CN(C(=N)Nc1cccc2ccccc12)c1cccc(I)c1 | 106% | 31.9 nM |
| CN(C(=N)Nc1cccc2ccccc12)c1cccc(Cl)c1 | 69.2% |  |
| CSc1cccc(N(C)C(=N)Nc2cccc3ccccc23)c1 | 93.1% | 39.8 nM |
| CN(C(=N)Nc1cccc2ccccc12)c1cccc(CO)c1 | 20% |  |
